CHT block: human CHT choline transport inhibition. CHT-expressing cells, membrane potential dye, choline response; hits give low values. 0.86% of 310,000 active. AID 488975. B-score at 10 µM;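 active = B-score over 3 SD under the library average, and starting fluorescence ratio not unusually high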;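 also: choline stimulus applied at its EC90 after an EC20 pre-addition; B-score computed on integrated fluorescence ratio after choline addition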
proCasp3 act: procaspase-3 (human) activation. activation, % at 8.5 µM. P42574. 0.11% of 330,000 active. AID 463141. recombinant procaspase-3 D3A, Ac-DEVD-pNA absorbance 405 nm;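 active = activation above the mean of all tested compounds plus 3 SD, cut at about 21% in these data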;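 also: 0% = DMSO alone and 100% = DMSO wells spiked with extra 5 µM PC-3 D3A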
Target sequence (P42574 whole entry D9A/D28A/D175A): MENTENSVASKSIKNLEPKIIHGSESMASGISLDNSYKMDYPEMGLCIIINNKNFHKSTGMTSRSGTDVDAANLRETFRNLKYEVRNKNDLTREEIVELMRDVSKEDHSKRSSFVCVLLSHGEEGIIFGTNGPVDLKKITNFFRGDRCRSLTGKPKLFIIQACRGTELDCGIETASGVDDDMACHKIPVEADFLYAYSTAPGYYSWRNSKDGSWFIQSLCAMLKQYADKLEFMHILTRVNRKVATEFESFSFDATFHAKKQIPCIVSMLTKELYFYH
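Evaluation: percent activation relative to control range; Material: Procaspase-3 D3A mutant, all three cleavage aspartates alanine; Compound: single dose, 8.5 µM nominal compound, 0.8% DMSO; Replication: one well per compound; Signal: absorbance at 405 nm, 0 and 120 min; Schedule: 1 h preincubation plus 2 h reaction at 25 °C.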
proCasp7 act: counter-screen for procaspase-3 activators: activators of human procaspase-7 | recombinant procaspase-7, Ac-DEVD-pNA absorbance 405 nm; D23A/D198A/D206A triple mutant, cannot self-cleave; scale: DMSO 0, 5 µM enzyme 100 | P55210 | 0.093% of 330,000 active | activation, % at 8.5 µM;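 active = percent activation above the screen-wide mean plus 3 SD, cut at about 25% in these data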
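Detection: p-Nitroaniline absorbance at 405 nm, read at 0 and 120 min; system: Uncleavable procaspase-7 mutant enzyme; evaluation: % activation from two-timepoint absorbance difference, scaled to controls; times: 1 h enzyme–compound preincubation and 2 h substrate reaction, both 25 °C; buffer or medium: Zinc-free HEPES pH 7.4 with 300 mM NaCl, 0.01% Triton X-100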
CHT allo act: allosterically activates the human high affinity choline transporter; 0.49% of 310,000 active; CHT-expressing cells, membrane potential dye, choline EC20; hits give high values; LV-AA mutant CHT in HEK293 cells; B-score at 10 µM; AID 488977; Q9GZV3;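 active = initial fluorescence not abnormally high and integrated response B-score, plate-corrected, over 3 SD above library mean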
CHT activ conf: confirmation of human choline transporter (CHT) activators. 91% of 2,500 active. shares compounds with CHT allo act. AID 504833. activation, % at 10 µM. CHT-expressing cells, membrane potential dye fluorescence (FDSS); % of choline EC20–EC90 response window; HEK293 expressing CHT LV-AA mutant; choline added at its EC20;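 active = primary screen active, with duplicate mean activation above negative control mean plus 3 SD, cut at about 11% in these data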
HEK293 MP dye: counter-screen for CHT activators: effect in parental HEK293 cells; shares compounds with CHT allo act; membrane potential dye fluorescence (FDSS); measured after EC20 choline addition; ratio readout change at 10 µM, hits read low; 62% of 2,500 active; AID 623908;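 active = duplicate-averaged ratio beyond 3 SD from buffer wells, up or down, though filed actives are nearly all decreases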
* marks the source's active call; other numbers are inactive results. Only some compounds are listed: those with a hit (about 1.3% of all), similar ones and a draw of the others.

`O=c1c2ccccc2c(-c2ccccc2)nn1Cc1c(Cl)cccc1Cl` gave CHT block inactive, proCasp3 act -3, proCasp7 act 10 and CHT allo act inactive.
Screening CC(C)(C)n1nnnc1C(c1cccnc1)N1CCN(C2CCCCC2)CC1 (stereo not given) returned CHT block inactive, proCasp3 act -4, proCasp7 act 1 and CHT allo act inactive.
CCCCCCSc1ccc([C@H]2N[C@@](Cc3ccccc3)(C(=O)OC)[C@H]3C(=O)N(C)C(=O)[C@@H]23)cc1OC was read as CHT block inactive, proCasp3 act 8, proCasp7 act -8 and CHT allo act inactive.
For CCOC(=O)c1sc(=S)n(-c2ccc(OC)cc2)c1N the results were CHT block inactive, proCasp3 act 1, proCasp7 act 11, CHT allo act inactive, CHT activ conf 13* and HEK293 MP dye inactive.
`N#Cc1nc(COc2ccc(F)cc2)oc1N1CCN(Cc2ccccc2)CC1` gave CHT block inactive, proCasp3 act -3, proCasp7 act -5, CHT allo act 7.7*, CHT activ conf 31* and HEK293 MP dye inactive.
For O=C(NCC(c1ccco1)N1CCc2ccccc21)c1cccc([N+](=O)[O-])c1 (stereo not given) the results were CHT block inactive, proCasp3 act 1, proCasp7 act -5, CHT allo act inactive, CHT activ conf 23* and HEK293 MP dye inactive.
COc1cccc(NC(=O)N2CCCC2C(=O)NCc2ccc(Cl)cc2)c1 (stereo not given) was read as CHT block inactive, proCasp3 act -1, proCasp7 act 5 and CHT allo act inactive.
Screening Cc1cc(NC(=O)C(C)SCC(=O)OC(C)C(=O)Nc2ccc(F)cc2Cl)no1 (stereo not given) returned CHT block inactive, proCasp3 act 12, proCasp7 act -7 and CHT allo act inactive.
`Cn1c(N)c(C(=O)CNC2CCCCC2)c(=O)n(C)c1=O` gave CHT block inactive, proCasp3 act 5, proCasp7 act -6 and CHT allo act inactive.
O=C(NN1C(=O)/C(=C/c2ccc(O)cc2)SC1=S)c1ccccc1O was read as CHT block inactive, proCasp3 act -9, proCasp7 act -12 and CHT allo act inactive.
CCN(CC)CCn1c2ccc(F)cc2c2nc(C)sc21 was read as CHT block inactive, proCasp3 act -2, proCasp7 act 12, CHT allo act inactive, CHT activ conf 27* and HEK293 MP dye -63*.
`CN=c1scc(-c2ccc(Br)cc2)n1C` gave CHT block inactive, proCasp3 act -6, proCasp7 act 5, CHT allo act inactive, CHT activ conf 35* and HEK293 MP dye -44*.
For CCc1cc2c(cc3c(=O)n(CC(=O)N4CCN(C)CC4)ncn32)s1 the results were CHT block inactive, proCasp3 act 4, proCasp7 act 3 and CHT allo act inactive.
For CCOC(=O)c1c(C)n(-c2ccc(C)cc2)c2ccc(O)c(CN(C)C)c12 the results were CHT block inactive, proCasp3 act 0, proCasp7 act -1, CHT allo act 8.8*, CHT activ conf 15* and HEK293 MP dye inactive.
`COc1cc(CNc2ccc3[nH]c(=O)[nH]c3c2)cc(Br)c1OCc1ccccc1F` gave CHT block inactive and CHT allo act inactive.
CCN1CCN(c2nc3c(C)cccn3c(=O)c2C=C(C#N)C#N)CC1 was read as CHT block inactive, CHT allo act 7.3*, CHT activ conf 50* and HEK293 MP dye -61*.
`CC1=Nc2cccc3cccc(c23)N1C` gave CHT block inactive, proCasp3 act -3, proCasp7 act -4, CHT allo act 7.4*, CHT activ conf 59* and HEK293 MP dye -71*.
For CN1CCN(c2nc3ccccn3c(=O)c2C=O)CC1 the results were CHT block inactive, proCasp3 act -5, proCasp7 act 2, CHT allo act 6.3*, CHT activ conf 48* and HEK293 MP dye -45*.

From PubChem
